Measurements taken from ChEMBL document CHEMBL1122052, “Isomeric cyclopropyl ring-methylated homologues of trans-2-(2,5-dimethoxy-4-methylphenyl)cyclopropylamine, an hallucinogen analogue” (1982).
Calls of active or inactive are those of the source. The rule behind the calls is not given here.

Legend:
Mus musculus [1] = organism: Mus musculus; experiment: Compound was evaluated for hallucinogenic activity in mice; Inactive; format: functional, organism-based
Summary of the method: (§1)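 Male albino Swiss-Webster derived mice, 25–40 g, group housed at 22–24 °C, 12–12 h light-dark cycle. HCl salt given ip in saline (0.1 mL/10 g body weight). Mice observed in groups of three, continuously for 30 min; total hindleg scratches of the back of the ear counted, with the hindleg then returned to the floor. Saline control included.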

Mus musculus [2] = experiment: Evaluated for ear-scratch response (hallucinogen like activity) in mice at a dose of 1.00 mg/Kg; format: functional; summary of the method: as §1
Mus musculus [3] = experiment: Evaluated for ear-scratch response (hallucinogen like activity) in mice at a dose of 2.00 mg/Kg; format: functional; summary of the method: as §1
Mus musculus [4] = experiment: Evaluated for ear-scratch response (hallucinogen like activity) in mice at a dose of 4.00 mg/Kg; format: functional; summary of the method: as §1
Mus musculus [5] = experiment: Evaluated for ear-scratch response (hallucinogen like activity) in mice at a dose of 20.00 mg/Kg; format: functional; summary of the method: as §1
Mus musculus [6] = experiment: Evaluated for ear-scratch response (hallucinogen like activity) in mice at a dose of 5.00 mg/Kg; format: functional; summary of the method: as §1
Mus musculus [7] = experiment: Evaluated for ear-scratch response (hallucinogen like activity) in mice at a dose of 10.00 mg/Kg; format: functional; summary of the method: as §1
Mus musculus [8] = experiment: Evaluated for ear-scratch response (hallucinogen like activity) in mice at a dose of 10.0 mg/Kg; format: functional; summary of the method: as §1
Mus musculus [9] = experiment: Evaluated for ear-scratch response (hallucinogen like activity) in mice at a dose of 20.0 mg/Kg; format: functional; summary of the method: as §1
Mus musculus [10] = experiment: Evaluated for ear-scratch response (hallucinogen like activity) in mice at a dose of 2.5 mg/Kg; format: functional; summary of the method: as §1
Mus musculus [11] = experiment: Evaluated for ear-scratch response (hallucinogen like activity) in mice at a dose of 1.25 mg/Kg; format: functional; summary of the method: as §1

`CC[C@@H](N)Cc1cc(OC)c(C)cc1OC` was tested, and the Halucinogenic activity (Mus musculus [1]) was “inactive”.
Molecule `COc1cc(C[C@@H](C)N)c(OC)cc1C` has a No. of scratches (Mus musculus [2]) of 52.4, a No. of scratches (Mus musculus [3]) of 109.2 and a No. of scratches (Mus musculus [4]) of 79.
`COc1cc(C2CC2N)c(OC)cc1C` (configuration not stated) was tested, and the No. of scratches (Mus musculus [5]) was 64.2, the No. of scratches (Mus musculus [6]) was 39.5 and the No. of scratches (Mus musculus [7]) was 56.2.
In the case of `COc1cc([C@@H]2[C@@H](C)[C@H]2N)c(OC)cc1C` (stereo in doubt; 4a), the No. of scratches (Mus musculus [8]) is reported as 12.8, the No. of scratches (Mus musculus [6]) is reported as 17.3 and the No. of scratches (Mus musculus [9]) is reported as 2.5. The No. of scratches (Mus musculus [10]) was 10.8 and the No. of scratches (Mus musculus [11]) was 11.5.
